Test results from ChEMBL document CHEMBL1143007, “Synthesis and evaluation of 4/5-hydroxy-2,3-diaryl(substituted)-cyclopent-2-en-1-ones as cis-restricted analogues of combretastatin A-4 as novel anticancer agents” (J Med Chem, 2007).
In brackets after ≈: the same amount, converted by molar mass.

Columns and labels:
HT-29 = experiment: Cytotoxicity against human HT29 cells after 72 hrs by MTT assay; type: cell-based; conditions: Homo sapiens, HT-29, 72 h; read-out: IC50
In short: (§1)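 MTT assay. Cells seeded at 5000-10 000 per well and incubated at 37 °C in CO₂ with compound at 1-100 µg/mL in triplicate wells for 72 h, then MTT added. Absorbance read at 540 nm; % cytotoxicity = 100 × (1 − treated/control). IC50 obtained by nonlinear regression; NA means IC50 above 100 µg/mL.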

DU-145 = experiment: Cytotoxicity against human DU145 cells after 72 hrs by MTT assay; type: cell-based; conditions: Homo sapiens, DU-145, 72 h; read-out: IC50; in short: as §1
KB = experiment: Cytotoxicity against human KB cells after 72 hrs by MTT assay; type: cell-based; conditions: Homo sapiens, KB, 72 h; read-out: IC50; in short: as §1
L132 = experiment: Cytotoxicity against human L132 cells after 72 hrs by MTT assay; type: cell-based; conditions: Homo sapiens, L132, 72 h; read-out: IC50; in short: as §1
MIA PaCa-2 = experiment: Cytotoxicity against human MiaPaCa2 cells after 72 hrs by MTT assay; type: cell-based; conditions: Homo sapiens, MIA PaCa-2, 72 h; read-out: IC50; in short: as §1
[1] = Cytotoxicity against human Hep2 cells after 72 hrs by MTT assay; type: cell-based, HEp-2; conditions: Homo sapiens, HEp-2, 72 h; read-out: IC50; in short: as §1
[2] = Cytotoxicity against human PA1 cells after 72 hrs by MTT assay; type: cell-based, PA-1; conditions: Homo sapiens, PA-1, 72 h; read-out: IC50; in short: as §1
[3] = Cytotoxicity against human ECV304 cells after 72 hrs by MTT assay; type: cell-based, ECV-304; conditions: Homo sapiens, ECV-304, 72 h; read-out: IC50; in short: as §1
HEK293 = experiment: Cytotoxicity against human HEK293 cells after 72 hrs by MTT assay; type: cell-based; conditions: Homo sapiens, HEK293, 72 h; read-out: IC50; in short: as §1

| SMILES | IC50 (HT-29) | IC50 (DU-145) | IC50 (KB) | IC50 (L132) | IC50 (MIA PaCa-2) | IC50 [1] | IC50 [2] | IC50 [3] | IC50 (HEK293) |
| --- | --- | --- | --- | --- | --- | --- | --- | --- | --- |
| C=CCOc1cc(C2=C(c3cc(OC)c(OC)c(OC)c3)/C(=N\O)C(O)C2)ccc1OC (configuration not stated) | > 100 µg/mL | > 100 µg/mL | > 100 µg/mL | > 100 µg/mL | > 100 µg/mL | > 100 µg/mL | > 100 µg/mL | > 100 µg/mL | > 100 µg/mL |
| CCOC(=O)COc1ccc(C2=C(c3cc(OC)c(OC)c(OC)c3)C(=O)CC2O)cc1 (configuration not stated) | > 100 µg/mL | > 100 µg/mL | > 100 µg/mL | > 100 µg/mL | > 100 µg/mL | > 100 µg/mL | > 100 µg/mL | > 100 µg/mL | > 100 µg/mL |
| COCOc1cc(C2=C(c3cc(OC)c(OC)c(OC)c3)C(=O)CC2O[Si](C)(C)C(C)(C)C)ccc1OC (configuration not stated) | 43 µg/mL (≈ 78.9 µM) | 34 µg/mL (≈ 62.4 µM) | 33 µg/mL (≈ 60.6 µM) | 32 µg/mL (≈ 58.7 µM) | 50 µg/mL (≈ 91.8 µM) | 12 µg/mL (≈ 22 µM) | 13.5 µg/mL (≈ 24.8 µM) | 40 µg/mL (≈ 73.4 µM) | > 100 µg/mL |
| COc1ccc(C2=C(c3cc(OC)c(OC)c(OC)c3)C(=O)C(OC(C)=O)C2)cc1NC=O (configuration not stated) | < 1 µg/mL | > 100 µg/mL | 8 µg/mL (≈ 17.6 µM) | 2 µg/mL (≈ 4.39 µM) | 2 µg/mL (≈ 4.39 µM) | 3.27 µg/mL (≈ 7.18 µM) | 5 µg/mL (≈ 11 µM) |  | 4.16 µg/mL (≈ 9.13 µM) |
| COc1ccc(C2=C(c3cc(OC)c(OC)c(OC)c3)C(=O)C(O)C2)cc1F (configuration not stated) | < 1 µg/mL | 27 µg/mL (≈ 69.5 µM) | 4.5 µg/mL (≈ 11.6 µM) | < 1 µg/mL | 64 µg/mL (≈ 165 µM) | < 1 µg/mL | > 100 µg/mL | 19.5 µg/mL (≈ 50.2 µM) | > 100 µg/mL |
| COc1ccc(C2=C(c3cc(OC)c(OC)c(OC)c3)CC(O[Si](C)(C)C(C)(C)C)C2=O)cc1[N+](=O)[O-] (configuration not stated) | > 100 µg/mL | > 100 µg/mL | > 100 µg/mL | > 100 µg/mL | > 100 µg/mL | > 100 µg/mL | > 100 µg/mL | > 100 µg/mL | > 100 µg/mL |
| COc1ccc(C2=C(c3cc(OC)c(OC)c(OC)c3)C(=O)C(OC(C)=O)C2)cc1OC(C)C (configuration not stated) | > 100 µg/mL | > 100 µg/mL | > 100 µg/mL | > 100 µg/mL | > 100 µg/mL | > 100 µg/mL | > 100 µg/mL | > 100 µg/mL | > 100 µg/mL |
| COc1cc(C2=C(c3cc(C)c(OC)c(C)c3)C(OC(C)=O)C/C2=N/O)cc(OC)c1OC (configuration not stated) | > 100 µg/mL | > 100 µg/mL | > 100 µg/mL | > 100 µg/mL | > 100 µg/mL | > 100 µg/mL | > 100 µg/mL | > 100 µg/mL | > 100 µg/mL |
| COc1ccc(C2=C(c3cc(OC)c(OC)c(OC)c3)C(=O)C(O)C2)cc1Cl (configuration not stated) | < 1 µg/mL | 40 µg/mL (≈ 98.8 µM) | 2.5 µg/mL (≈ 6.18 µM) | < 1 µg/mL | > 100 µg/mL | < 1 µg/mL | > 100 µg/mL | 20 µg/mL (≈ 49.4 µM) | > 100 µg/mL |
| COc1ccc(C2=C(c3cc(OC)c(OC)c(OC)c3)C(=O)C(O)C2)cc1OC(C)C (configuration not stated) | > 100 µg/mL | > 100 µg/mL | > 100 µg/mL | > 100 µg/mL | > 100 µg/mL | > 100 µg/mL | > 100 µg/mL | > 100 µg/mL | > 100 µg/mL |
| COc1cc(C2=C(c3ccc(SC)cc3)CC(O)/C2=N/O)cc(OC)c1OC (configuration not stated) | 36 µg/mL (≈ 89.7 µM) | 2.5 µg/mL (≈ 6.23 µM) | 15 µg/mL (≈ 37.4 µM) | > 100 µg/mL | 40 µg/mL (≈ 99.6 µM) | < 1 µg/mL | 25.3 µg/mL (≈ 63 µM) | 57 µg/mL (≈ 142 µM) | 27 µg/mL (≈ 67.3 µM) |
| COc1cc(C2=C(c3ccccc3)C(O[Si](C)(C)C(C)(C)C)CC2=O)cc(OC)c1OC (configuration not stated) | > 100 µg/mL | > 100 µg/mL | > 100 µg/mL | > 100 µg/mL | > 100 µg/mL | > 100 µg/mL | > 100 µg/mL | > 100 µg/mL | > 100 µg/mL |
| COc1ccc(C2=C(c3cc(OC)c(OC)c(OC)c3)C(=O)CC2O[Si](C)(C)C(C)(C)C)cc1O (configuration not stated) | 38 µg/mL (≈ 75.9 µM) | 75 µg/mL (≈ 150 µM) | 6.5 µg/mL (≈ 13 µM) | < 1 µg/mL | 55 µg/mL (≈ 110 µM) | 14.5 µg/mL (≈ 29 µM) | 14 µg/mL (≈ 28 µM) | 30 µg/mL (≈ 59.9 µM) | 42 µg/mL (≈ 83.9 µM) |
| COc1cc(C2=C(c3cc(C)c(OC)c(C)c3)C(O)CC2=O)cc(OC)c1OC (configuration not stated) | > 100 µg/mL | > 100 µg/mL | > 100 µg/mL | > 100 µg/mL | > 100 µg/mL | > 100 µg/mL | > 100 µg/mL | > 100 µg/mL | > 100 µg/mL |
| COc1ccc(C2=C(c3cc(OC)c(OC)c(OC)c3)C(=O)CC2O)cc1O (configuration not stated) | < 1 µg/mL | 8 µg/mL (≈ 20.7 µM) | < 1 µg/mL | < 1 µg/mL | > 100 µg/mL | < 1 µg/mL | < 1 µg/mL | > 100 µg/mL | > 100 µg/mL |
| COc1ccc(C2=C(c3cc(OC)c(OC)c(OC)c3)/C(=N\O)CC2O[Si](C)(C)C(C)(C)C)cc1OC (configuration not stated) | 20 µg/mL (≈ 37.8 µM) | 60 µg/mL (≈ 113 µM) | 15 µg/mL (≈ 28.3 µM) | 60 µg/mL (≈ 113 µM) | 15 µg/mL (≈ 28.3 µM) | 32 µg/mL (≈ 60.4 µM) |  | 36 µg/mL (≈ 68 µM) | 70 µg/mL (≈ 132 µM) |
| COc1ccc(C2=C(c3cc(OC)c(OC)c(OC)c3)/C(=N\O)CC2O)cc1 (configuration not stated) | 15 µg/mL (≈ 38.9 µM) | 34.2 µg/mL (≈ 88.9 µM) |  | 11 µg/mL (≈ 28.5 µM) | > 100 µg/mL | > 100 µg/mL | 2.35 µg/mL (≈ 6.1 µM) | > 100 µg/mL | > 100 µg/mL |
| COc1cc(C2=C(c3cc(C)c(OC)c(C)c3)C(O[Si](C)(C)C(C)(C)C)CC2=O)cc(OC)c1OC (configuration not stated) | 10 µg/mL (≈ 19.5 µM) | > 100 µg/mL | 40 µg/mL (≈ 78 µM) | > 100 µg/mL |  | 26 µg/mL (≈ 50.7 µM) | 32 µg/mL (≈ 62.4 µM) | 15 µg/mL (≈ 29.3 µM) | 29 µg/mL (≈ 56.6 µM) |
| COc1ccc(C2=C(c3cc(OC)c(OC)c(OC)c3)C(=O)C(OC(C)=O)C2)cc1 (configuration not stated) | < 1 µg/mL | > 100 µg/mL | 72 µg/mL (≈ 175 µM) | > 100 µg/mL | < 1 µg/mL | 18 µg/mL (≈ 43.6 µM) | < 1 µg/mL | 18 µg/mL (≈ 43.6 µM) |  |
| COc1ccc(C2=C(c3cc(OC)c(OC)c(OC)c3)/C(=N\O)C(OC(C)=O)C2)cc1 (configuration not stated) | 1 µg/mL (≈ 2.34 µM) | > 100 µg/mL | 69 µg/mL (≈ 161 µM) |  | < 1 µg/mL | 100 µg/mL (≈ 234 µM) | < 1 µg/mL | > 100 µg/mL | 25.6 µg/mL (≈ 59.9 µM) |
| COc1cc(C2=C(c3ccc(OCC(=O)[O-])cc3)C(O)CC2=O)cc(OC)c1OC.[Na+] (configuration not stated) |  | > 100 µg/mL | > 100 µg/mL |  | > 100 µg/mL | > 100 µg/mL |  |  | > 100 µg/mL |
| COc1ccc(C2=C(c3cc(OC)c(OC)c(OC)c3)C(=O)CC2O)cc1 (configuration not stated) | 15 µg/mL (≈ 40.5 µM) | 18.7 µg/mL (≈ 50.5 µM) |  | 10 µg/mL (≈ 27 µM) | > 100 µg/mL | > 100 µg/mL | 3.38 µg/mL (≈ 9.13 µM) | > 100 µg/mL | 10 µg/mL (≈ 27 µM) |
